From ChEMBL document CHEMBL4311931, “Controlling cellular distribution of drugs with permeability modifying moieties” (Medchemcomm, 2019)
pEC50, pIC50, pKi: −log10 of the molar value.

Key:
[1] = Permeability of compound in 5% DMSO after 7 hrs by PAMPA; format: ADME; settings: read-out: permeability
[2] = target: T1, 5-hydroxytryptamine receptor 1A (Homo sapiens, UniProt P08908); assay: Antagonist activity at human 5HT1A expressed in BAF3 cells by fluorimetry analysis; format: cell-based
T1 sequence (P08908 whole entry): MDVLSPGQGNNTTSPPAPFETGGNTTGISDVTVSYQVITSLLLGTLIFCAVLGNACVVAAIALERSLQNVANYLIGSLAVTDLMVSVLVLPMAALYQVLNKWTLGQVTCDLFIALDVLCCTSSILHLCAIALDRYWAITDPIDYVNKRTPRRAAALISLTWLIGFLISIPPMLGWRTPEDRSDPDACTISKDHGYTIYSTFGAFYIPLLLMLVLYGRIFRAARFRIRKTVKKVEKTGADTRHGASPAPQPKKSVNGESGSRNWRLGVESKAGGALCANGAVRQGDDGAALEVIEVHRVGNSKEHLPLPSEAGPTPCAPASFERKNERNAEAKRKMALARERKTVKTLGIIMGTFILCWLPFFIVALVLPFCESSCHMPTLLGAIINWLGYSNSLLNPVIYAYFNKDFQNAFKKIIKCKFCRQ

[3] = target: T1, 5-hydroxytryptamine receptor 1A; assay: Displacement of [3H]-OH-DPAT from human recombinant 5-HT1A receptor measured after 60 mins by scintillation counter method
[4] = target: T2, Beta-2 adrenergic receptor (Homo sapiens, UniProt P07550); assay: Displacement of [3H](-)CGP 12177 from human recombinant beta2 adrenoceptor after 120 mins by scintillation counting method
Target sequence in this assay (P07550 whole entry): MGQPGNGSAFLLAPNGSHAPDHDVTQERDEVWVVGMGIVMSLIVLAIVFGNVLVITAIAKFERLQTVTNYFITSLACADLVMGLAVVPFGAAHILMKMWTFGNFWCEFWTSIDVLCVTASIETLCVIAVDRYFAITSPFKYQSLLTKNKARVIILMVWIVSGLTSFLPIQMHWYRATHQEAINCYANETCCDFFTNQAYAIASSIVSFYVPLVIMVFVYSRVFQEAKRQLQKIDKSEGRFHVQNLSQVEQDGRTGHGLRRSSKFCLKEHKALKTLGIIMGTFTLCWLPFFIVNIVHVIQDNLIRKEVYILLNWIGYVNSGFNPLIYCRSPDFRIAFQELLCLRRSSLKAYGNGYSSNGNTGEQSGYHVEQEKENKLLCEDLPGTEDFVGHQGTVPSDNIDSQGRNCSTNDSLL

[5] = target: T3, 5-hydroxytryptamine receptor 1A (Homo sapiens) (UniProt P08908); assay: Displacement of [3H]-OH-DPAT from human recombinant 5-HT1A receptor measured after 60 mins by scintillation counter method relative to parent compound
T3 sequence (whole entry): T1 sequence (P08908 whole entry)

[6] = target: T2, Beta-2 adrenergic receptor; assay: Displacement of [3H](-)CGP 12177 from human recombinant beta2 adrenoceptor after 120 mins by scintillation counting method relative to parent compound
Target sequence in this assay (P07550 whole entry, looked up): as the sequence (P07550 whole entry) above

[7] = target: T2, Beta-2 adrenergic receptor; assay: Antagonist activity at human recombinant beta2 adrenoreceptor expressed in CHOK1 cells incubated for 30 mins by HTRF relative to parent compound; format: cell-based
Target sequence in this assay (P07550 whole entry, looked up): as the sequence (P07550 whole entry) above

[8] = target: T2, Beta-2 adrenergic receptor; assay: Antagonist activity at human recombinant beta2 adrenoreceptor expressed in CHOK1 cells incubated for 30 mins by HTRF; format: cell-based
Target sequence in this assay (P07550 whole entry): as above

DLD-1 [9] = assay: cells; settings: Homo sapiens
DLD-1 [10] = assay: cells; settings: Homo sapiens; remark: listed apart in the source
K562 = assay: Antiproliferative activity against human K562 cells assessed as reduction in cell viability by measuring ATP level incubated for 3 days by Celltiter-Glo assay; format: functional, cell-based; settings: K562, 72 h
How it was run: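 K562 cells grown in RPMI 1640 with 50 mM HEPES and 10% FBS at 37 °C in 5% CO2, then plated at 20 000 cells per well. Compounds were log-serially diluted in DMSO, then in RPMI, to final concentrations of 10 000 nM to 0.01 nM. Cells were exposed for 3 days, and total intracellular ATP was read by CellTiter-Glo. IC50 is the geometric mean of at least two duplicate runs.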

PC-3 = assay: Antiproliferative activity against human PC3 cells assessed as reduction in cell viability by Celltiter-Glo assay; format: functional, cell-based
How it was run: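 PC3 cells from ATCC, authenticated by STR analysis. Viability was read by CellTiter-Glo, and cell EC50 is the geometric mean of at least two duplicate runs.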

C=CCc1ccccc1OCC(O)CNC(C)C (stereo not given) [ALPRENOLOL]
Papp at 7 h [1]: 10.9 ×10⁻⁶ cm/s
pIC50 [2]: 6.20
pKi [3]: 7.67

Cc1nc(Nc2ncc(C(=O)Nc3c(C)cccc3Cl)s2)cc(N2CCNCC2)n1
Papp at 7 h [1]: 0.0371 ×10⁻⁶ cm/s

CC(C)NCC(O)COc1ccccc1CCCSCC(=O)NCCOCCOCCNC(=O)OC(C)(C)C (stereo not given)
pKi [4]: 8.49
fold change (FC) [5]: 0.871
Papp at 7 h [1]: 0.0189 ×10⁻⁶ cm/s
pIC50 [2]: 6.19
fold change (FC) [6]: 0.21
fold change (FC) [7]: 0.31
pIC50 [8]: 7.66
pKi [3]: 7.31

O=C(CS(=O)(=O)O)NCCOCCOCC(=O)N1CCN(C(=O)c2cc(Cc3n[nH]c(=O)c4ccccc34)ccc2F)CC1
pEC50 (DLD-1 [9]): 5.96
pEC50 (DLD-1 [10]): 4.28

NCCOCCOCC(=O)N1CCN(C(=O)c2cc(Cc3n[nH]c(=O)c4ccccc34)ccc2F)CC1
Papp at 7 h [1]: 0.00119 ×10⁻⁶ cm/s
pEC50 (DLD-1 [9]): 6.22
pEC50 (DLD-1 [10]): < 4.00

Cc1nc(Nc2ncc(C(=O)Nc3c(C)cccc3Cl)s2)cc(N2CCN(CCOCCOCCNC(=O)C3C(C(=O)O)C(C(=O)O)C3C(=O)O)CC2)n1 (stereo not given)
pIC50 (K562): 6.74
Papp at 7 h [1]: 0.0122 ×10⁻⁶ cm/s

Cc1nc(Nc2ncc(C(=O)Nc3c(C)cccc3Cl)s2)cc(N2CCN(CCO)CC2)n1.O [DASATINIB]
pIC50 (K562): 9.20
Papp at 7 h [1]: 1.49 ×10⁻⁶ cm/s

Cc1sc2c(c1C)C(c1ccc(Cl)cc1)=N[C@@H](CC(=O)OC(C)(C)C)c1nnc(C)n1-2
Papp at 7 h [1]: 2.24 ×10⁻⁶ cm/s

COC(=O)CSCCCc1ccccc1OCC(O)CNC(C)C (stereo not given)
pKi [4]: 7.82
fold change (FC) [5]: 1
Papp at 7 h [1]: 0.0436 ×10⁻⁶ cm/s
pIC50 [2]: 5.54
fold change (FC) [6]: 1
fold change (FC) [7]: 1
pIC50 [8]: 7.14
pKi [3]: 7.25

C=CCc1ccccc1OCC(O)CNCCOCCOCCOCCOCCNC(=O)OC(C)(C)C (stereo not given)
pKi [4]: 8.43
fold change (FC) [5]: 1.12
pIC50 [2]: < 6.00
fold change (FC) [6]: 7.4
fold change (FC) [7]: 2.09
pIC50 [8]: 8.16
pKi [3]: 7.62

Cc1nn(C)cc1-c1ccc2cc(CCN3CCC[C@H]3C)ccc2n1
Papp at 7 h [1]: 1.13 ×10⁻⁶ cm/s

C=CCc1ccccc1OCC(O)CNCCOCCOCCOCCOCCNC(=O)CCCCCC1(C)C(/C=C/C=C/C=C2/N(CCCS(=O)(=O)O)c3ccc(S(=O)(=O)O)cc3C2(C)C)=[N+](CCCS(=O)(=O)[O-])c2ccc(S(=O)(=O)O)cc21 (stereo not given)
pKi [4]: 6.26
fold change (FC) [5]: 132
pIC50 [2]: < 6.00
fold change (FC) [6]: 1090
fold change (FC) [7]: 151
pIC50 [8]: 6.30
pKi [3]: 5.54

CC(C)NCC(O)COc1ccccc1CCCSCC(=O)NCCOCCOCCNC(=O)CS(=O)(=O)O (stereo not given)
pKi [4]: 7.79
fold change (FC) [5]: 15.1
pIC50 [2]: < 5.00
fold change (FC) [6]: 1.09
fold change (FC) [7]: 1.19
pIC50 [8]: 7.07
pKi [3]: 5.75

O=C(O)C1C(C(=O)O)C(C(=O)NCCOCCOCC(=O)N2CCN(C(=O)c3cc(Cc4n[nH]c(=O)c5ccccc45)ccc3F)CC2)C1C(=O)O (stereo not given)
pEC50 (DLD-1 [9]): 5.11
pEC50 (DLD-1 [10]): < 4.00

O=C(c1cc(Cc2n[nH]c(=O)c3ccccc23)ccc1F)N1CCN(C(=O)C2CC2)CC1 [OLAPARIB]
Papp at 7 h [1]: 3.37 ×10⁻⁶ cm/s
pEC50 (DLD-1 [9]): 7.00
pEC50 (DLD-1 [10]): 4.72

C=CCc1ccccc1OCC(O)CNCCOCCOCCOCCOCCNC(=O)C1C(C(=O)O)C(C(=O)O)C1C(=O)O (stereo not given)
pKi [4]: 6.29
fold change (FC) [5]: 82.4
Papp at 7 h [1]: 0.0012 ×10⁻⁶ cm/s
pIC50 [2]: < 6.00
fold change (FC) [6]: 1024
fold change (FC) [7]: 303
pIC50 [8]: < 6.00
pKi [3]: 5.75

O=C(c1cc(Cc2n[nH]c(=O)c3ccccc23)ccc1F)N1CCNCC1
Papp at 7 h [1]: 0.081 ×10⁻⁶ cm/s
pEC50 (DLD-1 [9]): 6.70
pEC50 (DLD-1 [10]): < 4.00

CC(C)(C)OC(=O)NCCOCCOCC(=O)N1CCN(C(=O)c2cc(Cc3n[nH]c(=O)c4ccccc34)ccc2F)CC1
pEC50 (DLD-1 [9]): 6.15
pEC50 (DLD-1 [10]): < 4.00

CC(C)NCC(O)COc1ccccc1CCCSCC(=O)NCCOCCOCCN (stereo not given)
pKi [4]: 8.54
fold change (FC) [5]: 6.32
pIC50 [2]: < 5.00
fold change (FC) [6]: 0.19
fold change (FC) [7]: 0.26
pIC50 [8]: 7.72
pKi [3]: 5.54

CC(C)NCC(O)COc1ccccc1CCCSCC(=O)NCCOCCOCCNC(=O)C1C(C(=O)O)C(C(=O)O)C1C(=O)O (stereo not given)
pKi [4]: 7.10
fold change (FC) [5]: 35.2
pIC50 [2]: < 5.00
fold change (FC) [6]: 24.6
fold change (FC) [7]: 5.27
pIC50 [8]: 6.42
pKi [3]: 5.76

O=C(/C=C/c1cccnc1)NCCCCC1CCN(C(=O)c2ccccc2)CC1 [DAPORINAD]
Papp at 7 h [1]: 39.5 ×10⁻⁶ cm/s
pIC50 (PC-3): 8.22

CC(C)NCC(O)COc1ccccc1CCCSCC(=O)NCCOCCOCCNC(=O)CCCCCC1(C)C(/C=C/C=C/C=C2/N(CCCS(=O)(=O)O)c3ccc(S(=O)(=O)O)cc3C2(C)C)=[N+](CCCS(=O)(=O)[O-])c2ccc(S(=O)(=O)O)cc21 (stereo not given)
pKi [4]: 7.59
fold change (FC) [5]: 18.9
pIC50 [2]: < 5.00
fold change (FC) [6]: 1.73
fold change (FC) [7]: 1.33
pIC50 [8]: 7.02
pKi [3]: 6.03

CC1(CCCCCC(=O)NCCOCCOCC(=O)N2CCN(C(=O)c3cc(Cc4n[nH]c(=O)c5ccccc45)ccc3F)CC2)C(/C=C/C=C/C=C2/N(CCCS(=O)(=O)O)c3ccc(S(=O)(=O)O)cc3C2(C)C)=[N+](CCCS(=O)(=O)[O-])c2ccc(S(=O)(=O)O)cc21 (stereo not given)
pEC50 (DLD-1 [9]): 6.22
pEC50 (DLD-1 [10]): 4.15

C=CCc1ccccc1OCC(O)CNCCOCCOCCOCCOCCN (stereo not given)
pKi [4]: 7.99
fold change (FC) [5]: 1.66
pIC50 [2]: < 6.00
fold change (FC) [6]: 20.6
fold change (FC) [7]: 30.3
pIC50 [8]: 7.00
pKi [3]: 7.45

Cc1nc(Nc2ncc(C(=O)Nc3c(C)cccc3Cl)s2)cc(N2CCN(CCOCCOCCNC(=O)CCCCCC3(C)C(/C=C/C=C/C=C4/N(CCCS(=O)(=O)O)c5ccc(S(=O)(=O)O)cc5C4(C)C)=[N+](CCCS(=O)(=O)[O-])c4ccc(S(=O)(=O)O)cc43)CC2)n1 (stereo not given)
pIC50 (K562): 7.54

C=CCc1ccccc1OCC(O)CNCCOCCOCCOCCOCCNC(=O)CS(=O)(=O)O (stereo not given)
pKi [4]: 6.12
fold change (FC) [5]: 12.1
pIC50 [2]: < 6.00
fold change (FC) [6]: 150
fold change (FC) [7]: 25.3
pIC50 [8]: 7.08
pKi [3]: 6.58
